Results as given in ChEMBL document CHEMBL4680134, “Structural optimization of natural product nordihydroguaretic acid to discover novel analogues as AcrB inhibitors” (Eur J Med Chem, 2020).
Calls of active or inactive are those of the source. The rule behind the calls is not given here.

Experiments:
[1] = biological target: T1, Multidrug efflux pump subunit AcrB (Escherichia coli (strain K12)) (UniProt P31224); experiment: Inhibition of AcrB in Escherichia coli BW25113 assessed as potentiation of tetraphenylphosphonium induced antibacterial activity by measuring tetraphenylphosphonium MIC at 64 ug/ml measured after 18 hrs by checkerboard titration method (reference value: 1024 ug/ml); conditions: dose 64.0 µg/ml
T1 sequence (whole entry): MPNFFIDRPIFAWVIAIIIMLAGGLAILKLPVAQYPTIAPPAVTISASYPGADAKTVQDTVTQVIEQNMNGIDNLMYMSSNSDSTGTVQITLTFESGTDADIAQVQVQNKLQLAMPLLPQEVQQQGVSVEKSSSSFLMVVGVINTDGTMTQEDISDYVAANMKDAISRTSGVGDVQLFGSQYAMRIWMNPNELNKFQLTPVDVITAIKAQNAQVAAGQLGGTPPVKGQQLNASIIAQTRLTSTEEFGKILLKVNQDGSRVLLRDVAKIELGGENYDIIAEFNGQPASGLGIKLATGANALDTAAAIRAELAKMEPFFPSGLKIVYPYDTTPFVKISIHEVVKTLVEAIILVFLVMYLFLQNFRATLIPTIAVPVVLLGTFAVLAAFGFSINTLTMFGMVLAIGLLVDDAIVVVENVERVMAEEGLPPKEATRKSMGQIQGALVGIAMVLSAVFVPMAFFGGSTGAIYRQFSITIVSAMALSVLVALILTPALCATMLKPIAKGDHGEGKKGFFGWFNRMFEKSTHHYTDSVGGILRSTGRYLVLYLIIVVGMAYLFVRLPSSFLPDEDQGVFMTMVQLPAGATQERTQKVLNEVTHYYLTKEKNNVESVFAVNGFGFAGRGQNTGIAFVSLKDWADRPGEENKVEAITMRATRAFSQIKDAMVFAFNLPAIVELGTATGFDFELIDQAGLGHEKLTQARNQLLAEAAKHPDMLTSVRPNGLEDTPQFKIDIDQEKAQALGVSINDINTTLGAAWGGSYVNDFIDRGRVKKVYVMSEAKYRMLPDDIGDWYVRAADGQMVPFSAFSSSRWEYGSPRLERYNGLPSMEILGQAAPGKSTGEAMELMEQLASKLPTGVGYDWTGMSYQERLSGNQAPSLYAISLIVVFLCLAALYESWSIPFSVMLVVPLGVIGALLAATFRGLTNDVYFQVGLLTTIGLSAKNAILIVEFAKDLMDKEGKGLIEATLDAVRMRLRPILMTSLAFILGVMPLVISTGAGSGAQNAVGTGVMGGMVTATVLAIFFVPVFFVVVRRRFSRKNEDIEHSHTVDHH

[2] = biological target: T1, Multidrug efflux pump subunit AcrB (Escherichia coli (strain K12)); experiment: Inhibition of AcrB in Escherichia coli BW25113 assessed as potentiation of levofloxacin induced antibacterial activity by measuring levofloxacin MIC at 256 ug/ml measured after 18 hrs by checkerboard titration method (reference value: 0.06 ug/ml); conditions: dose 256.0 µg/ml
[3] = biological target: T1, Multidrug efflux pump subunit AcrB (Escherichia coli (strain K12)); experiment: Inhibition of AcrB in Escherichia coli BW25113 assessed as potentiation of chloramphenicol induced antibacterial activity by measuring chloramphenicol MIC at 128 ug/ml measured after 18 hrs by checkerboard titration method (reference value: 8 ug/ml); conditions: dose 128.0 µg/ml
[4] = biological target: T1, Multidrug efflux pump subunit AcrB (Escherichia coli (strain K12)); experiment: Inhibition of AcrB in Escherichia coli BW25113 assessed as potentiation of tetraphenylphosphonium induced antibacterial activity by measuring tetraphenylphosphonium MIC at 128 ug/ml measured after 18 hrs by checkerboard titration method (reference value: 1024 ug/ml); conditions: dose 128.0 µg/ml
[5] = biological target: T1, Multidrug efflux pump subunit AcrB (Escherichia coli (strain K12)); experiment: Inhibition of AcrB in Escherichia coli BW25113 assessed as potentiation of tetraphenylphosphonium induced antibacterial activity by measuring tetraphenylphosphonium MIC at 256 ug/ml measured after 18 hrs by checkerboard titration method (reference value: 1024 ug/ml); conditions: dose 256.0 µg/ml
[6] = biological target: T1, Multidrug efflux pump subunit AcrB (Escherichia coli (strain K12)); experiment: Inhibition of AcrB in Escherichia coli BW25113 assessed as potentiation of erythromycin induced antibacterial activity by measuring erythromycin MIC at 256 ug/ml measured after 18 hrs by checkerboard titration method (reference value: 64 ug/ml); conditions: dose 256.0 µg/ml
[7] = biological target: T1, Multidrug efflux pump subunit AcrB (Escherichia coli (strain K12)); experiment: Inhibition of AcrB in Escherichia coli BW25113 assessed as potentiation of erythromycin induced antibacterial activity by measuring erythromycin MIC at 128 ug/ml measured after 18 hrs by checkerboard titration method (reference value: 64 ug/ml); conditions: dose 128.0 µg/ml
[8] = biological target: T1, Multidrug efflux pump subunit AcrB (Escherichia coli (strain K12)); experiment: Inhibition of AcrB in Escherichia coli BW25113 assessed as reduction in glucose-induced nile red efflux at 50 to 100 uM preincubated for 15 mins followed by nile red addition and incubated for 3 hrs in shaker in presence of CCCP by fluorimetric analysis; conditions: dose 50-100 µM, time 195.0 min
Method in brief: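 Whole-cell efflux: wild-type and ΔAcrB cells preloaded with Nile Red, with or without compound, before fluorescence readings. Efflux triggered at 100 s with 0.2% glucose and followed by fluorometry. The ΔAcrB strain marks maximal accumulation. Triplicate experiments with different cell batches.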

[9] = biological target: T1, Multidrug efflux pump subunit AcrB (Escherichia coli (strain K12)); experiment: Inhibition of AcrB in Escherichia coli BW25113 assessed as potentiation of erythromycin induced antibacterial activity by measuring erythromycin MIC at 32 ug/ml measured after 18 hrs by checkerboard titration method (reference value: 64 ug/ml); conditions: dose 32.0 µg/ml
[10] = biological target: T1, Multidrug efflux pump subunit AcrB (Escherichia coli (strain K12)); experiment: Inhibition of AcrB in Escherichia coli BW25113 assessed as potentiation of rifampicin induced antibacterial activity by measuring rifampicin MIC at 128 ug/ml measured after 18 hrs by checkerboard titration method (reference value: 16 ug/ml); conditions: dose 128.0 µg/ml
[11] = biological target: T1, Multidrug efflux pump subunit AcrB (Escherichia coli (strain K12)); experiment: Inhibition of AcrB in Escherichia coli BW25113 assessed as potentiation of chloramphenicol induced antibacterial activity by measuring chloramphenicol MIC at 256 ug/ml measured after 18 hrs by checkerboard titration method (reference value: 8 ug/ml); conditions: dose 256.0 µg/ml
[12] = biological target: T1, Multidrug efflux pump subunit AcrB (Escherichia coli (strain K12)); experiment: Inhibition of AcrB in Escherichia coli BW25113 assessed as potentiation of rifampicin induced antibacterial activity by measuring rifampicin MIC at 64 ug/ml measured after 18 hrs by checkerboard titration method (reference value: 16 ug/ml); conditions: dose 64.0 µg/ml
[13] = biological target: T1, Multidrug efflux pump subunit AcrB (Escherichia coli (strain K12)); experiment: Inhibition of AcrB in Escherichia coli BW25113 assessed as reduction in glucose-induced nile red efflux at 500 uM preincubated for 15 mins followed by nile red addition and incubated for 3 hrs in shaker in presence of CCCP by fluorimetric analysis; conditions: time 195.0 min
Method in brief: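 Wild-type E. coli cells with active AcrB were preloaded with Nile Red, with or without compound, before fluorescence recording began. At 100 sec, 0.2% glucose was added to re-energize the cells and trigger efflux, which was followed by fluorometry. An acrB-deleted isogenic strain served as the maximum-accumulation (no-efflux) reference. Triplicate experiments used different cell batches.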

[14] = biological target: T1, Multidrug efflux pump subunit AcrB (Escherichia coli (strain K12)); experiment: Inhibition of AcrB in Escherichia coli BW25113 assessed as potentiation of tetraphenylphosphonium induced antibacterial activity by measuring tetraphenylphosphonium MIC at 8 ug/ml measured after 18 hrs by checkerboard titration method (reference value: 1024 ug/ml); conditions: dose 8.0 µg/ml
[15] = biological target: T1, Multidrug efflux pump subunit AcrB (Escherichia coli (strain K12)); experiment: Inhibition of AcrB in Escherichia coli BW25113 assessed as potentiation of chloramphenicol induced antibacterial activity by measuring chloramphenicol MIC at 8 ug/ml measured after 18 hrs by checkerboard titration method (reference value: 8 ug/ml); conditions: dose 8.0 µg/ml

Structure (SMILES)	MIC [1]	MIC [2]	MIC [3]	MIC [4]	MIC [5]	MIC [6]	MIC [7]	inhibition [8]	MIC [9]	MIC [10]	MIC [11]	MIC [12]	inhibition [13]	MIC [14]	MIC [15]
C[C@H](Cc1ccc(O)c(O)c1)[C@@H](C)Cc1ccc(O)c(O)c1 [MASOPROCOL]	1020 µg/mL	0.03 µg/mL	4 µg/mL	128 µg/mL	64 µg/mL	32 µg/mL	64 µg/mL	Active	64 µg/mL	16 µg/mL	2 µg/mL	16 µg/mL			
Oc1ccc(CCCc2ccc(O)c(O)c2)cc1O	512 µg/mL	0.06 µg/mL	8 µg/mL	512 µg/mL	512 µg/mL	32 µg/mL	32 µg/mL		64 µg/mL	16 µg/mL	8 µg/mL	16 µg/mL	Active		
Nc1ccc(C(=O)NCCc2ccc(O)c(O)c2)cc1	1020 µg/mL		2 µg/mL	512 µg/mL			16 µg/mL		32 µg/mL	16 µg/mL		16 µg/mL	Active	1020 µg/mL	8 µg/mL
O=C(NCCc1ccc(O)c(O)c1)c1ccc(C(F)(F)F)cc1	1020 µg/mL		8 µg/mL	1020 µg/mL			64 µg/mL		64 µg/mL	16 µg/mL		16 µg/mL		1020 µg/mL	8 µg/mL
Oc1ccc(CCCCCCCc2ccc(O)c(O)c2)cc1O	512 µg/mL	0.06 µg/mL	8 µg/mL	512 µg/mL	512 µg/mL	64 µg/mL	64 µg/mL		64 µg/mL	16 µg/mL	8 µg/mL	16 µg/mL			
O=C(NCCc1ccc(O)c(O)c1)c1ccc(Br)cc1	1020 µg/mL		8 µg/mL	1020 µg/mL			32 µg/mL		64 µg/mL	16 µg/mL		16 µg/mL		1020 µg/mL	8 µg/mL
Oc1ccc(CCCCc2ccc(O)c(O)c2)cc1O	512 µg/mL	0.06 µg/mL	8 µg/mL	512 µg/mL	512 µg/mL	32 µg/mL	32 µg/mL		64 µg/mL	16 µg/mL	4 µg/mL	16 µg/mL			
Oc1ccc(CCCCCCc2ccc(O)c(O)c2)cc1O	512 µg/mL	0.06 µg/mL	8 µg/mL	512 µg/mL	512 µg/mL	64 µg/mL	64 µg/mL	Active	64 µg/mL	16 µg/mL	8 µg/mL	16 µg/mL			
Oc1ccc(CCCCCc2ccc(O)c(O)c2)cc1O	1020 µg/mL	0.06 µg/mL	8 µg/mL	512 µg/mL	32 µg/mL	64 µg/mL	64 µg/mL		64 µg/mL	16 µg/mL	8 µg/mL	16 µg/mL			
Oc1ccc(CCCCc2cc(O)c(O)c(O)c2)cc1O	512 µg/mL	0.06 µg/mL	8 µg/mL	256 µg/mL	256 µg/mL	32 µg/mL	32 µg/mL		64 µg/mL	16 µg/mL	1 µg/mL	16 µg/mL	Active		
O=C(NCCc1ccc(O)c(O)c1)c1ccc(O)c(O)c1	512 µg/mL		2 µg/mL	512 µg/mL			32 µg/mL		32 µg/mL	16 µg/mL		16 µg/mL		1020 µg/mL	8 µg/mL
Nc1cc(N)cc(C(=O)NCCc2ccc(O)c(O)c2)c1	512 µg/mL		8 µg/mL	512 µg/mL			32 µg/mL		32 µg/mL	16 µg/mL		16 µg/mL		512 µg/mL	8 µg/mL
O=C(NCCc1ccc(O)c(O)c1)c1ccccc1O	512 µg/mL		4 µg/mL	512 µg/mL			64 µg/mL		64 µg/mL	16 µg/mL		16 µg/mL		1020 µg/mL	8 µg/mL
Oc1ccc(CCCCc2cc3cccc4ccc5cccc2c5c43)cc1O	512 µg/mL	0.06 µg/mL	4 µg/mL	256 µg/mL	256 µg/mL	32 µg/mL	32 µg/mL	Active	64 µg/mL	16 µg/mL	4 µg/mL	16 µg/mL			
Cc1ccc(C(=O)NCCc2ccc(O)c(O)c2)cc1								Active	16 µg/mL	16 µg/mL		16 µg/mL		1020 µg/mL	8 µg/mL
Oc1ccc(CCCCc2ccc(Br)cc2)cc1O	512 µg/mL	0.06 µg/mL	8 µg/mL	512 µg/mL	512 µg/mL	64 µg/mL	64 µg/mL	Active	64 µg/mL	16 µg/mL	8 µg/mL	16 µg/mL			
Oc1ccc(CCCCc2ccccc2O)cc1O	512 µg/mL	0.06 µg/mL	4 µg/mL	512 µg/mL	512 µg/mL	32 µg/mL	64 µg/mL		64 µg/mL	16 µg/mL	4 µg/mL	16 µg/mL	Active		
Oc1ccc(CCCCc2ccc(Cl)cc2)cc1O	512 µg/mL	0.06 µg/mL	16 µg/mL	512 µg/mL	512 µg/mL	64 µg/mL	64 µg/mL	Active	64 µg/mL	16 µg/mL	16 µg/mL	16 µg/mL			
